Data as given in the array DNA melting data of Ke et al. (doi:10.1101/2024.01.08.574731).

How the values were obtained:
[1] = folding enthalpy; higher = less favourable; fluorescence melt of hairpins on a sequencing array, two-state fit; settings: sodium 0.088 M
In short: (§1)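 Folding enthalpy and melting temperature come from bootstrapped two-state fits to Cy3 fluorescence of library hairpins carrying annealed Cy3 and quencher oligos on a sequenced MiSeq flow cell. Imaging was done in 50 mM Na-HEPES pH 8.0, 25 mM NaCl, stepping by 2.5 °C up to 60 °C, and signals were normalised to pre-quench Cy3 and to control constructs. Results of four replicates were combined by inverse variance, and fitted temperatures were raised by 9.35 °C to match UV melts.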

[2] = melting temperature; fluorescence melt of hairpins on a sequencing array, two-state fit, raised by 9.35 °C to match UV melts; settings: sodium 0.088 M
In short: as §1

Row | Sequence | folding enthalpy [1] [kcal/mol] | Tm [2] [°C]
1 | TGTTCGAAAGAACA (((((....))))) | -17.1 | 52.3
2 | GATCGTGACGACGATC ((((((....)))))) | -39.2 | 56.8
3 | GGTGGAGCGAAAGCTACC (((..(((....)))))) | -13.7 | 44.1
4 | GAACTAGAAATAGTTC ((((((....)))))) | -29.3 | 42
5 | GTACTGCGAAAGCAATAC (((.(((....))).))) | -21.6 | 37.4
6 | GAGAGCACGAAAGTGCTC (((..(((....)))))) | -7.79 | 64.1
7 | GGTCATGGAAACATGGTC (..((((....))))..) | -17.6 | 32.7
8 | GCCGGCCCGAAAGGGGGC (((..(((....)))))) | -11.3 | 58.3
9 | GCAACCGAAAGGTCGTGC ((((((....)))..))) | -17.6 | 38.1
10 | GATCGTTGTACGATC ((((((...)))))) | -38.8 | 61.1
11 | GAGACTGCGAAAGCACTC (((..(((....)))))) | -9.86 | 26.7
12 | GATCTCGTTGAGATC ((((((...)))))) | -37.8 | 54.9
13 | GATCTCCATCGAGATC ((((((....)))))) | -34.4 | 50.7
14 | GAATGACGAAAGTCGTTC (((.(((....))).))) | -34.4 | 54.7
15 | GTTAAGCGAAAGCTGAAC (((.(((....))).))) | -23.2 | 48.2
16 | GTAAGCGGAAACGTTTGC (.((.((....)).)).) | -14.9 | 31.9
17 | GATCTACTCTTAGATC ((((((....)))))) | -29.7 | 41.1
18 | GCAAGCCGAAAGGCGTGC (((.(((....))).))) | -18.9 | 68.7
19 | GATCGGATCCCCGATC ((((((....)))))) | -41.4 | 54
20 | GTGCTAGCGAAAGCTCAC (((..(((....)))))) | -9.59 | 42.1
21 | GATCACTGGGGTGATC ((((((....)))))) | -47.5 | 58.3
22 | GTAGCGGGAAACCGTTAC (((.(((....))).))) | -30.2 | 47.8
23 | GACTTACGAAAGTACGTC (((.(((....))).))) | -33.2 | 44.3

Row | Sequence | folding enthalpy [1] [kcal/mol] | Tm [2] [°C]
24 | CGTAGCGGAAACGCGACG (((.(((....))).))) | -31 | 59.1
25 | AGTAACTGAAAAGTTACT (((((((....))))))) | -32.3 | 51.6
26 | GACATAGGAAACTGTGTC ((((.((....)).)))) | -40.5 | 44.4
27 | GATCGGGGACCCGATC ((((((....)))))) | -45.9 | 63
28 | GCACAGCGAAAGCCGGGC ((.(.((....)).).)) | -22.4 | 55.7
29 | GGCTGTACGAAAGTAGCC (((..(((....)))))) | -27.5 | 51.1
30 | GATCGAGCCCTCGATC ((((((....)))))) | -42.1 | 56.4
31 | GATTCCGAAAGGAATATC ((((((....)))..))) | -17.4 | 46.6
32 | GGTACTGAAAAGTACC ((((((....)))))) | -39.5 | 57.4
33 | GCTTGGCGAAAGCAATGC ((.(.((....)).).)) | -12.8 | 38.4
34 | GCCCGTGGAAACATGGGC ((((.((....)).)))) | -46 | 61.2
35 | GTGTCGCGAAAGCGTCAC (((.(((....))).))) | -31.9 | 63
36 | GCCACGGGAAACCGCGAC (.(.(((....))).).) | -12.1 | 29.1
37 | GATCGAAAGGTCGATC ((((((....)))))) | -28.7 | 47.7
38 | GATCTACTGGTAGATC ((((((....)))))) | -43.6 | 52.8
39 | GGCCCGGGAAACCGGGTC (.(((((....))))).) | -28.9 | 67.3
40 | GGAGGCGAAAGCCGTTCC ((((((....)))..))) | -8.29 | 41.6
41 | GCTTCGCGAAAGCCGAGC (((..((....))..))) | -18.5 | 41.7
42 | GCAGGTGGAAACGTCTGC ((((..(....)..)))) | -25.7 | 42.5
43 | GTTGGGGGAAACCCTAAC (((.(((....))).))) | -26.6 | 45.1
44 | GACATGGAAACATGTC ((((((....)))))) | -38.2 | 56
45 | GCGTAAGGAAACTTACGC (((((((....))))))) | -44.5 | 63.4
46 | GAGTGCGGAAACGTACTC ((((.((....)).)))) | -43.3 | 53.9

Row | Sequence | folding enthalpy [1] [kcal/mol] | Tm [2] [°C]
47 | GCTAACGAAAGTTAAAGC ((((((....)))..))) | -18.5 | 36.7
48 | GGGTCTGGAAACAGACTC (.(((((....))))).) | -21.9 | 52
49 | GGGCTGCGAAAGCAACCC (((.(((....))).))) | -38.9 | 60.2
50 | GGAGGCGAAAGCCATTCC ((((((....)))..))) | -7.5 | 34.7
51 | GCCATGCGAAAGCATCGC ((.((((....)))).)) | -18.1 | 49.5
52 | GCGACATTCGC ((((...)))) | -14 | 52.3
53 | GCGTCGCGAAAGCTGCGC (((..((....))..))) | -22.5 | 61.7
54 | GAGAGTGGAAACGCTTTC ((.((.(....).)).)) | -9.25 | 27.3
55 | GCCATGCGAAAGCAGCGC ((..(((....)))..)) | -17.2 | 47
56 | GATTAAGCGAAAGCTATC (((..(((....)))))) | -9.58 | 29.5
57 | GACTACCCGAAAGGGGTC (((..(((....)))))) | -11.3 | 38.3
58 | GTGAGCGAAAGCTGGCAC ((((((....)))..))) | -9 | 43
59 | GCCGAGCGAAAGCCCAGC ((.(.((....)).).)) | -12.4 | 35.8
60 | GCTATCCGAAAGGAAAGC (((.(((....))).))) | -31.4 | 49
61 | GGAATAGGAAACTATTTC (.(((((....))))).) | -29.1 | 30.6
62 | GTTGGCGAAAGCCGAAC ((((((....))).))) | -13.8 | 50.5
63 | GTCCATCGAAAGATCGAC (((.(((....))).))) | -31 | 35.5
64 | GCCCCGCGAAAGCGCTGC ((..(((....)))..)) | -9.38 | 31.6
65 | GTGCATGGAAACGTGTAC ((.((.(....).)).)) | -17.6 | 38.6
66 | GTTATGGGAAACCACAAC (((.(((....))).))) | -14.9 | 29.2
67 | GGTGTGGGAAACCGCACC ((((.((....)).)))) | -42.9 | 60.4
68 | GCGGCCGAAAGGCACCGC ((((((....)))..))) | -16.8 | 56
69 | GGGGAAACGAAAGTTCCC (((..(((....)))))) | -22.1 | 52

Row | Sequence | folding enthalpy [1] [kcal/mol] | Tm [2] [°C]
70 | GGCGCCCCGAAAGGGGCC (((..(((....)))))) | -7.09 | 58.6
71 | GAGTATACGAAAGTACTC (((..(((....)))))) | -15.7 | 34
72 | GATCCATCCTTGGATC ((((((....)))))) | -44.2 | 53.6
73 | GGGCGCCCGAAAGGGCCC (((..(((....)))))) | -11.5 | 59.5
74 | GACGCAGGAAACCACGTC ((((..(....)..)))) | -16.3 | 34.9
75 | GCTCGGGGAAACCCGAAC (.(((((....))))).) | -12.6 | 45.9
76 | GTGCACGGAAACGTGTGC (..((((....))))..) | -27.7 | 50.2
77 | GAACTTGGAAACAGGTTC ((((.((....)).)))) | -32.2 | 41
78 | GCAGAGCGAAAGCTTGC (((.(((....)))))) | -20.6 | 53.7
79 | GCTCGCGAAAGCGCCAGC ((((((....)))..))) | -8.57 | 42.1
80 | GCTTCGCGAAAGCTAAGC ((((.((....)).)))) | -20.5 | 57.2
81 | GTTTGGGGAAACCCGAAC (((.(((....))).))) | -36.5 | 49.3
82 | GTCATCCGAAAGGAGAC (((.(((....)))))) | -20.1 | 45.2
83 | GCTGCCGAAAGGCGGAGC ((((((....)))..))) | -12.6 | 51.3
84 | GGAAGCGAAAGCTCGTCC ((((((....)))..))) | -11.6 | 29.5
85 | GCGAAGCGAAAGCCGCGC (((..((....))..))) | -16.8 | 61.6
86 | GGAACTCGAAAGAGCTCC (((.(((....))).))) | -33.9 | 48.2
87 | CGAAACGGAAACGTGTCG (((.(((....))).))) | -31.5 | 47.5
88 | GCTTCGCGAAAGCACAGC (((..((....))..))) | -15.3 | 38.2
89 | GCGTACATACGC ((((....)))) | -24 | 52.1
90 | GCGAGCATTCGC ((((....)))) | -27.1 | 57.1
91 | GGAACGGGAAACCATTCC ((((.((....)).)))) | -30.2 | 35.9
92 | GTTCGCCCGAAAGGGAAC (((..(((....)))))) | -13.9 | 35.9
